This is a sample that favours compounds with a hit; in the whole collection about 1.6% have one here.
TNF necrop inh: TNF-alpha cell death inhibition in Jurkat FADD-/- cells; Jurkat FADD-/- TNF necroptosis rescue, ATP luminescence, 24 h; 0 = TNF only, 100 = no-TNF cells; activation (protection from cell death), % at 10 µM; 220,000 tested, 0.068% active; AID 463075;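 active = activation, meaning protection from cell death, of at least 50% relative to plate controls; inactive = activation below 50%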;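 note: necroptosis triggered by 40 ng/mL TNF-alpha added together with compound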
MDM2 E3 inh: Mdm2 E3 ligase (human) inhibition. Q00987. cell-based MDM2 ubiquitination luciferase reporter, 2 h; 0 = plate control, 100 = twice control, blank-subtracted. signal enhancement, % at 5 µM. 210,000 tested, 0.11% active;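 active = signal enhancement of 30% or more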;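 note: luminescence tracks abundance of the self-degrading MDM2-luciferase fusion protein; higher signal means inhibition of MDM2 E3 ligase activity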
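Test system: stable mammalian line carrying autodegrading MDM2–luciferase fusion reporter; quantity: 2000 cells in each well; times: 4 h cell settling then 2 h compound exposure, 37 °C; detection: luminescence with SteadyLite reagent, 15 min at room temperature; evaluation: percent signal gain over controls, blank-subtracted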
Pf gametocyte: inhibitors of late stage P. falciparum gametocyte viability | P. falciparum stage V gametocytes, ATP luminescence, 24 h | inhibition, % at 10.9 µM | 150,000 tested, 0.065% active | AID 743093;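 active = inhibition above the mean plus 3 SD of compounds within the control limits, set per campaign, cut at about 38% in these data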;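 note: 0% = DMSO wells and 100% = medium only without gametocytes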
zVAD death inh: blocks zVAD induced death of L929 cells; 220,000 tested, 0.38% active; L929 zVAD necroptosis rescue, ATP luminescence, 24 h; with zVAD 60 µM; viability rescue, % at 10 µM;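 active = activation, scaled between plate controls, above about 75%, limit read from the data; inactive = activation under that limit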;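 note: 0% = zVAD with DMSO and 100% = DMSO alone without zVAD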
Wee1 degr inh: blocks degradation of human Wee1 kinase; 220,000 tested, 1.2% active; reporter increase, % at 5 µM; P30291; HeLa Luc-Wee1K328M stability, luciferase luminescence; 100% = proteasome inhibitor MG132 effect;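 active = activation above the mean of all tested compounds plus 3 SD, set per screening run, cut at about 8.8% in these data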;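 note: cells exposed to compound for 20 h before luminescence read; 0% = DMSO alone and 100% = MG132 at 30 µM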
Target sequence (P30291 whole entry K328M): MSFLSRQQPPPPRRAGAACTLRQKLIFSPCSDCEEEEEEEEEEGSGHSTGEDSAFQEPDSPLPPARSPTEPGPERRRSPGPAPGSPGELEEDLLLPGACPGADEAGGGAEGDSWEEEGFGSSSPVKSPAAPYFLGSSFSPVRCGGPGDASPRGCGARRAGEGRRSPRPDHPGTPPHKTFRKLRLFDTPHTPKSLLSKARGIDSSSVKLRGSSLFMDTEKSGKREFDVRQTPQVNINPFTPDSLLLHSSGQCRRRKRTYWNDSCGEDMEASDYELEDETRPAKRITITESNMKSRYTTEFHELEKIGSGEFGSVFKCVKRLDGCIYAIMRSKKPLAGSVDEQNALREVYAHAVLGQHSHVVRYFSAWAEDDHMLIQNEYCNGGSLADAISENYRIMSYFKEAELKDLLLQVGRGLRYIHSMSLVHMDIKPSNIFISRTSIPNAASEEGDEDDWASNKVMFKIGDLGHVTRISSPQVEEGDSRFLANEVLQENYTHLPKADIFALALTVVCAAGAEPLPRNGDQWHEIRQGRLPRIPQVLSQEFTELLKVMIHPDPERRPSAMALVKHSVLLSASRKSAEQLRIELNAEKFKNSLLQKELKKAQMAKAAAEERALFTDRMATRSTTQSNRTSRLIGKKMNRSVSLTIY
Wee1 degr conf: human Wee1 degradation inhibition, confirmation. shares compounds with Wee1 degr inh. HeLa Luc-Wee1K328M degradation, luminescence; vehicle 0%, proteasome-blocked wells 100%. activation, % at 5 µM. 1,100 tested, 4% active; in the data active = activation above about 8.9%
Numbers without * were called inactive; x = no result shown.

SMILES | TNF necrop inh | MDM2 E3 inh | Pf gametocyte | zVAD death inh | Wee1 degr inh | Wee1 degr conf
O=c1[nH][nH]c2ccccc2c1=O | -1 | -10 | 1 | 0 | 14* | 2
Cc1cccc(OCCSc2nc3c([nH]2)c(=N)ncn3Cc2ccccc2)c1 | -5 | -4 | x | 0 | -3 | x
Cc1ccc(S(=O)(=O)N2CCN(C(=O)CSc3ncc(C(F)(F)F)cc3Cl)CC2)cc1 | 2 | -4 | x | 0 | 4 | x
O=C1CN2C(=N1)N(Cc1ccccc1)c1ccccc12 | -1 | 0 | x | 0 | 0 | x
CCN(CC)c1ccc(/C=N/NC(=O)c2cnccn2)cc1 | -5 | -13 | -3 | -2 | 15* | 19*
COC(=O)Cc1c(O)ccn(CCc2ccccc2)c1=O | 0 | -3 | 21 | 1 | 1 | x
Cc1cc(C)n(-c2ccc(C(=O)Nc3cc(C(F)(F)F)ccc3N3CCOCC3)cc2)n1 | -1 | -12 | x | 0 | 13* | 0
Cc1ccc2sc(NNC(=O)C3COc4ccccc4O3)nc2c1C (centres undefined) | 1 | x | x | 4 | -1 | x
O=C(Nc1ccccc1)/C(=C\c1cccs1)NC(=O)c1ccccc1 | 1 | 2 | -38 | 0 | -1 | x
c1ccc(CSc2nnc(-c3ccccc3)c(-c3ccccc3)n2)cc1 | x | x | 16 | x | x | x
C/C(=N\NC(=O)c1nc2ccccn2c1C)c1ccc2c(c1)OCO2 | 1 | -11 | x | 1 | 12* | 4
COCc1cc(=O)[nH]c(/N=C(\N)Nc2cccc(C)c2)n1 | 0 | -9 | -21 | 0 | 2 | x
O=C(N/N=C/c1cccs1)/C(=C/c1ccccc1)NC(=O)c1ccccc1 | 2 | x | 22 | -1 | 12* | -2
CCn1c(CSc2nc(C)cc(C)n2)nnc1SCC(=O)N1CCCc2ccccc21 | -1 | -24 | -15 | 0 | 14* | 1
CCOc1ccc(/C=N/NC(=O)CC(=O)Nc2ccc(Cl)c(Cl)c2)cc1 | 1 | -2 | -22 | 2 | 0 | x
O=C1/C(=C\c2ccc(O)c(O)c2)C(c2ccccc2)=NN1c1ccccc1 | -9 | -7 | -10 | -1 | 11* | 2
COc1cccc(C2N(c3ccccc3)CCN2c2ccccc2)c1OC | 3 | 0 | -24 | 1 | -3 | x
COc1ccc(/C=C/C(=O)NC(=S)N2CCN(c3ccccc3OC)CC2)cc1 | -3 | -5 | 10 | -1 | 12* | 5
O=C(Nc1cccs1)Nc1ccc(Br)cc1F | 1 | -2 | 15 | 2 | 14* | -2
CC(C)C1CC(c2csc(N)n2)CCO1 (centres undefined) | -1 | -14 | x | 0 | 13* | 0
COc1ccc(NC(=O)c2ccc(Cl)c(NC(=O)c3ccncc3)c2)cc1 | 3 | -1 | x | 0 | 12* | -3
C[C@@H]1C[C@@H]2OC(=O)[C@]3(C)[C@H]2[C@@H](OC3(C)O)[C@]2(C)C(=O)C=C[C@H]12 (some centres undefined) | -5 | -3 | -33 | 0 | x | x
COc1cc(/C=N/Nc2cc(C)nc(NS(=O)(=O)c3ccc(C)cc3)n2)ccc1O | -2 | -9 | 11 | 4 | 2 | x
COCCCNC(=O)Nc1ccc(Br)cc1Cl | 1 | -2 | x | 0 | 11* | 4
CS(=O)(=O)Nc1cccc(C2=NN(S(C)(=O)=O)C(c3ccc4c(c3)OCO4)C2)c1 (centres undefined) | -1 | 8 | x | 2 | 13* | 6
SMILES | TNF necrop inh | MDM2 E3 inh | Pf gametocyte | zVAD death inh | Wee1 degr inh | Wee1 degr conf
O=S(=O)(CC(CN1CCOCC1)N1CCOCC1)c1ccccc1 (centres undefined) | 1 | -7 | 5 | 0 | 0 | x
CCCCC(=O)Nc1nc2ccc3nc(C)sc3c2s1 | 7 | -11 | x | 46 | 3 | x
CCOc1ccc(C2C(C#N)=C(N)Oc3cc(C)[nH]c(=O)c32)cc1OC (centres undefined) | 0 | -9 | -1 | 0 | 5 | x
CN(C)CCCNc1oc(-c2ccccc2)nc1C#N | 2 | -7 | x | 2 | 14* | -1
CS(=O)(=O)N1CCN(C(=O)CCc2ccccc2)CC1 | x | x | -9 | x | x | x
CC(=O)c1ccc(NC(=S)NCCc2ccc(S(N)(=O)=O)cc2)cc1 | -1 | 1 | x | 1 | 27* | 2
CN1CCN(C(=O)c2ccccc2NC(=O)C(C)(C)C)CC1 | -1 | -3 | x | 0 | -2 | x
Cc1ccc(S(=O)(=O)Nc2cccc(N(C)S(C)(=O)=O)c2)cc1[N+](=O)[O-] | 1 | x | 16 | 1 | 2 | x
CCc1nc(C)cc2c1sc1ccccc12 | 2 | 6 | -20 | 1 | 25* | 1
Cc1cc2c(cc1C)NC1(C(=O)Nc3ccccc31)C1=C(CC(C)(C)CC1=O)N2 (centres undefined) | -2 | -17 | -7 | 1 | 1 | x
CCOc1ccc2nc(SCC(=O)Nc3cccc(S(=O)(=O)NC4=NCCCCC4)c3)[nH]c2c1 | 4 | -18 | x | 1 | -1 | x
CCCCOC(=O)CSc1nc2ccccc2o1 | 1 | -12 | -11 | 0 | 12* | 3
Cc1cc(C)n2nc(-c3ccc(F)cc3)nc2n1 | 14 | -1 | x | 0 | 16* | 2
CC(C)(C)NC(=O)NCCc1ccccc1 | 6 | -16 | -4 | 1 | 13* | -1
CC(=O)Nc1ccc2nc(NC(=O)c3cccs3)sc2c1 | -2 | x | 9 | -1 | 11* | 1
Cc1nc(NC(=O)c2ccc(Br)o2)sc1C | -2 | -7 | -2 | 0 | 11* | 2
CS(=O)(=O)c1ccc2nc(NC(=O)CS(=O)(=O)Cc3ccccc3)sc2c1 | 2 | -16 | -14 | 4 | 0 | x
Cn1cccc1/C=C1\SC(=Nc2ccccc2)NC1=O | -13 | -6 | -4 | -1 | 19* | 14*
CSc1nn(-c2ccc(C(=O)OC(C(=O)NC(N)=O)C(C)C)cc2)c(=S)s1 (centres undefined) | 0 | 1 | -5 | 10 | -1 | x
COc1cc(O)c(C(CC(=O)N2CCCCC2)c2cc(OC)c(OC)c(OC)c2)c(OC)c1 (centres undefined) | 2 | 7 | 14 | 0 | x | x
COc1ccc(-n2nc3cc(C)c(NC(C)=O)cc3n2)cc1 | -1 | -56 | -9 | 13 | 12* | -4
O=C(Nc1ccccc1)c1nc[nH]c1C(=O)NCCCNC(=O)c1[nH]cnc1C(=O)Nc1ccccc1 | x | x | -7 | x | x | x
O=C1/C(=C/c2ccc(O)c(O)c2)Oc2cc(O)ccc21 | -2 | -21 | x | 13 | x | x
COc1ccc(C(=O)CSc2n[nH]c(=O)[nH]c2=O)cc1 | 0 | -19 | x | 1 | -2 | x
COC(=O)c1c(NC(=O)CSc2nnnn2-c2ccccc2)sc2c1CCC(C(C)(C)C)C2 (centres undefined) | 1 | -19 | x | 0 | -2 | x
COc1ccc(OC)c2[nH]c(=O)c(CCNC(=O)CC(C)C)cc12 | 1 | -4 | -11 | 3 | 11* | 0

Screening data deposited in PubChem by several laboratories.
